From BindingDB's records for doi:10.1021/jm9811256 (Academy of Sciences of The Czech Republic, 1999)

Assays:
[1] = Inhibitory activity against varicella zoster virus thymidine kinase (VZV TK+) OKA strain
[2] = Inhibition of herpes simplex virus type 1 thymidine kinase (HSV-1 TK-) B2006 strain
[3] = Inhibitory activity against varicella zoster virus thymidine kinase (VZV TK-) 07/1 strain
[4] = Inhibitory activity against herpes simplex virus type 1 (HSV-1) thymidine kinase (TK) VMW 1837 strain
[5] = Inhibitory activity against varicella zoster virus thymidine kinase (VZV TK+) YS strain
[6] = Inhibition of varicella zoster virus thymidine kinase (VZV TK+) YS/R strain
Thymidine kinase [7] = molecular target: T1, Thymidine kinase (Human herpesvirus 3, UniProt Q6QCL9); assay: Inhibitory activity against varicella zoster virus thymidine kinase (VZV TK+) YS strain
T1 sequence (Q6QCL9 whole entry): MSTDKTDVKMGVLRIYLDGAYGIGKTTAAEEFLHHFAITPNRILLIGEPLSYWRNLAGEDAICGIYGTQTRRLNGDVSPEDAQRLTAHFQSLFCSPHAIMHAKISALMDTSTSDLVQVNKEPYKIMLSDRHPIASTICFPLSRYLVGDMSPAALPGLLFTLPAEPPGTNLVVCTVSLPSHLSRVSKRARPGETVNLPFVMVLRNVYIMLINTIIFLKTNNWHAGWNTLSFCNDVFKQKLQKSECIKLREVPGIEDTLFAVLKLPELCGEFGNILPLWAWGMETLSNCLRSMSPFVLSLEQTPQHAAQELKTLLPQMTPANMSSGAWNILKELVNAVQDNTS
In short: (§1)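 HEL cell cultures were grown to confluence and infected with 100 CCID50 of VZV. After a 1 h adsorption period, unbound virus was removed and compound was added at serial concentrations (400, 200, 100, ... μg/mL). Cytopathic effect was read when untreated virus controls reached full cytopathicity.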

Thymidine kinase [8] = molecular target: T1, Thymidine kinase; assay: Inhibitory activity against varicella zoster virus thymidine kinase (VZV TK+) OKA strain
In short: as §1

Compound | EC50 [1] [µM] | EC50 [2] [µM] | EC50 [3] [µM] | EC50 [4] [µM] | EC50 [5] [µM] | EC50 [6] [µM] | EC50 (Thymidine kinase [7]) [µM] | EC50 (Thymidine kinase [8]) [µM]
Nc1ccnc2c1ncn2CCOCP(=O)(O)O | > 1460 | 734 | 1100 | 551 | 734 |  |  | 
Nc1nnc(N)c2c1ncn2CCOCP(=O)(O)O | > 173 | > 693 | > 173 | 1040 | > 173 |  |  | 
Nc1ccn(CCOCP(=O)(O)O)c(=O)c1 | > 402 |  | 302 |  | 261 |  |  | 
CC(C)OP(=O)(COCCn1cnc2c(S)ncnc21)OC(C)C | > 133 | > 1060 | > 133 | > 1060 | > 133 |  |  | 
CC(C)CCCCCOP(=O)(COCCn1cnc2nc(N)nc(O)c21)OCCCCCC(C)C | 62.3 | > 31.1 | 50.6 | > 31.1 | 58.4 |  |  | 
CC(C)CCCCCOP(=O)(O)COCCn1cnc2c(O)nc(N)nc21 | 3.98 | 597 | 87.1 | 597 | 32.3 |  |  | 
CCOP(=O)(O)COCCn1cnc2c(N)ncnc21 | 132 | 497 | 149 | 497 | 199 |  |  | 
Nc1nc(O)c2nc(Br)n(CCOCP(=O)(O)O)c2n1 | 10.8 | > 1080 | 76 | 130 | 48.9 |  |  | 
Cc1nc(N)nc2c1ncn2CCOCP(=O)(O)O | > 174 | 522 | > 174 | 696 | > 174 |  |  | 
Nc1nc(=O)ccn1CCOCP(=O)(O)O | > 401 |  | > 401 |  | 160 |  |  | 
CC(C)OP(=O)(COCCn1c(Br)nc2c(O)nc(N)nc21)OC(C)C | > 110 | > 884 | > 110 | 530 | > 110 |  |  | 
CC(C)CCCCCOP(=O)(COCCn1cnc2c(N)ncnc21)OCCCCCC(C)C | 4.82 | > 6.43 | 6.63 | > 6.43 | 4.01 |  |  | 
Nc1nc(S)c2c(ncn2CCOCP(=O)(O)O)n1 | 121 | > 327 | 65.5 | 65.5 | 98.2 |  |  | 
Nc1ncnc2c1ccn2CCOCP(=O)(O)O | 183 | 1100 |  | 551 | 73.4 |  |  | 
CCOP(=O)(O)COCCn1cnc2c(N)nc(N)nc21 | 12.6 | 632 | 6.32 | 474 | 15.8 |  |  | 
Nc1nc(O)c2c(ncn2CCOCP(=O)(O)O)n1 | 152 | > 691 |  | > 691 | > 172 |  |  | 
Nc1nc(=O)n(CCOCP(=O)(O)O)cc1Br | 18.2 | 914 | 9.14 | 60.9 | 15.2 |  |  | 
CC(C)OP(=O)(COCCn1cnc2c(N)nc(N)nc21)OC(C)C | > 134 | 644 | > 134 | 214 | 96.6 |  |  | 
O=P(O)(O)COCCn1cnc2c(S)ncnc21 |  | > 1370 | > 172 | > 1370 | > 172 |  |  | 
CC(C)OP(=O)(COCCn1cnc2c(Cl)nc(N)nc21)OC(C)C | 33.1 |  | 22.9 |  | 25.5 |  |  | 
Nc1nc(N)c2nc(Br)n(CCOCP(=O)(O)O)c2n1 | 8.71 | 54.4 | 16.3 | 54.4 | 22.8 |  |  | 
NC1=NC2N=CC=NC2C(=O)N1CCOCP(=O)(O)O (centres undefined) | 26.3 | 230 | 98.9 | 230 | 115 |  |  | 
Nc1nc(O)nc2c1ncn2CCOCP(=O)(O)O | > 172 | > 1380 | > 172 | > 1380 | > 172 |  |  | 
CC(C)OP(=O)(COCCn1c(Br)nc2c(N)nc(N)nc21)OC(C)C | 57.6 | > 886 | > 110 | > 886 | > 110 |  |  | 
Nc1cc2c(ncn2CCOCP(=O)(O)O)c(O)n1 | 2.56 | 24.2 | 3.22 | 6.93 |  | 1.76 | 5.55 | 
CCOP(=O)(O)COCCn1cnc2c(O)nc(N)nc21 | 0.0252 | 12.6 | 0.0126 | 6.3 | 0.0315 |  |  | 
CC(C)OP(=O)(O)COCCn1cnc2c(N)ncnc21 | > 158 | > 1260 | > 158 | 951 | > 158 |  |  | 

Compound | EC50 [1] [µM] | EC50 [2] [µM] | EC50 [3] [µM] | EC50 [4] [µM] | EC50 [5] [µM] | EC50 [6] [µM] | EC50 (Thymidine kinase [7]) [µM] | EC50 (Thymidine kinase [8]) [µM]
CC(C)OP(=O)(COCCn1ncc(N)nc1=O)OC(C)C | > 299 |  | 239 |  | 290 |  |  | 
CC(C)OP(=O)(COCCn1cnc2nc(N)nc(O)c21)OC(C)C | > 133 | > 535 |  | > 535 | > 133 |  |  | 
Nc1nc(F)nc2c1ncn2CCOCP(=O)(O)O | 85.8 | 68.6 | 113 | 240 | 99.5 |  |  | 
CC(C)OP(=O)(COCCn1cnc2c(O)nc(N)nc21)OC(C)C | 53.5 | 642 | 83 | 642 | 37.4 |  |  | 
Nc1ncnc2c1nc(Br)n2CCOCP(=O)(O)O | > 142 |  | > 142 |  | > 142 |  |  | 
Nc1cnn(CCOCP(=O)(O)O)c(=O)n1 | > 399 |  | > 399 |  | > 399 |  |  | 
CC(C)OP(=O)(O)COCCn1cnc2c(N)nc(N)nc21 | 96.8 | > 1210 | > 151 | > 1210 | > 151 |  |  | 
CC(C)CCCCCOP(=O)(COCCn1cnc2nc(N)nc(Cl)c21)OCCCCCC(C)C | > 9.39 | > 30 | > 9.39 | > 30 | > 9.39 |  |  | 
CSc1ncnc2c1ncn2CCOCP(=O)(O)O | 164 |  | > 1310 |  | > 1310 |  |  | 
Nc1cc(N)c2ncn(CCOCP(=O)(O)O)c2n1 | > 174 | 522 | > 174 | 243 | > 174 |  |  | 
Nc1nc(Cl)nc2c1ncn2CCOCP(=O)(O)O | 130 |  | 61.7 |  | 104 |  |  | 
CC(C)CCCCCOP(=O)(COCCn1cnc2c(O)nc(N)nc21)OCCCCCC(C)C |  | > 155 | 35 | > 155 | 8.17 |  |  | 21.4
Nc1nccc2c1ncn2CCOCP(=O)(O)O | 183 |  | 257 |  | 367 |  |  | 
Nc1cc2c(ncn2CCOCP(=O)(O)O)c(N)n1 | > 17.4 | 1390 | > 17.4 | 243 | > 17.4 |  |  | 
Nc1ncc2ncn(CCOCP(=O)(O)O)c2n1 | 219 |  | 98.8 | 256 | 102 |  |  | 
Nc1cccc2c1ncn2CCOCP(=O)(O)O | > 184 | > 1470 | > 184 | > 1470 | > 184 |  |  | 
Nc1ccn(CCOCP(=O)(O)O)c(=O)n1 | 602 |  | 602 | 401 | 1600 |  |  | 
Nc1nccc(OCCOCP(=O)(O)O)n1 | > 401 |  | > 401 | > 802 | > 401 |  |  | 
CC(C)OP(=O)(COCCn1cnc2c(N)nc(Cl)nc21)OC(C)C | 1.27 |  |  |  | 9.44 |  |  | 
Nc1cc2ncn(CCOCP(=O)(O)O)c2c(O)n1 |  | > 693 |  | > 693 |  |  |  | 
CC(C)CCCCCOP(=O)(COCCn1cnc2c(Cl)nc(N)nc21)OCCCCCC(C)C | > 3.75 | > 30 | > 3.75 | > 30 | > 3.75 |  |  | 
Nc1nc(Cl)c2ncn(CCOCP(=O)(O)O)c2n1 | 0.0195 | 0.487 | 0.065 | 0.747 | 0.227 |  |  | 
Nc1nc(N)c2ncn(CCOCP(=O)(O)O)c2n1 [PMEDAP] | 3.46 |  | 8.67 | 6.93 | 6.93 |  |  | 
CC(C)OP(=O)(COCCn1cnc2c(N)ncnc21)OC(C)C | 19.5 | > 1110 | 55.9 | > 1110 | 111 |  |  | 
CC(C)OP(=O)(O)COCCn1cnc2c(O)nc(N)nc21 | 0.0121 | 17.2 | 0.0151 | 17.2 | 0.0302 |  |  | 
CC(C)CCCCCOP(=O)(COCCn1cnc2c(N)nc(N)nc21)OCCCCCC(C)C | > 9.75 | > 31.2 | > 39 | > 31.2 | 6.24 |  |  | 
